Data from ChEMBL document CHEMBL4689842, “EUbOPEN Chemogenomics Library wave 1” (2021).

System: HEK-293T
Test: Multiplex assay against HEK293T;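 for Population Tubulin-Different-Phenotype (%): share of the cells with healthy nuclei that show this phenotype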
Type: toxicity, cell-based
Settings: human
How it was run: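 Live cells carried four stains from seeding: Hoechst33342, BioTracker Green Microtubule Cytoskeleton Dye, MitoTracker Red and Annexin V Alexa Fluor 680. They were imaged on a CQ1 microscope at 37°C and 5% CO2 after compound addition. Using CellPathfinder machine-learning gating, cells were split into Hoechst high-intensity objects or normal cells, normal cells into healthy, pyknosed or fragmented nuclei, and pyknosed cells into mitotic or apoptotic; tubulin, mitochondrial-mass and membrane-permeability phenotypes are per cents of healthy-nucleus cells.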

[1] = 12 h, 1 µM, compound concentration 1 uM, replicate 1
[2] = 12 h, 1 µM, compound concentration 1 uM, replicate 2
[3] = 12 h, 10 µM, compound concentration 10 uM, replicate 1
[4] = 12 h, 10 µM, compound concentration 10 uM, replicate 2
[5] = 24 h, 1 µM, compound concentration 1 uM, replicate 1
[6] = 24 h, 1 µM, compound concentration 1 uM, replicate 2
[7] = 24 h, 10 µM, compound concentration 10 uM, replicate 1
[8] = 24 h, 10 µM, compound concentration 10 uM, replicate 2
[9] = 48 h, 1 µM, compound concentration 1 uM, replicate 1
[10] = 48 h, 1 µM, compound concentration 1 uM, replicate 2
[11] = 48 h, 10 µM, compound concentration 10 uM, replicate 1
[12] = 48 h, 10 µM, compound concentration 10 uM, replicate 2

C=CC(=O)Nc1cc(-n2c(=O)ccc3cnc4ccc(-c5ccc(NS(C)(=O)=O)cc5)cc4c32)ccc1C
Population Apoptotic (%) [1]: 44%
Population Fragmented Nuclei (%) [1]: 15%
Population Healthy Nuclei (%) [1]: 22%
Population Hoechst High Intensity Objects (%) [1]: 22%
Population Membrane Permeable-Phenotype (%) [1]: 0%
Population Mitochondria Different-Phenotype (%) [1]: 76%
Population Mitotic Cells (%) [1]: 55%
Population Normal (%) [1]: 77%
Population Pyknosed Nuclei (%) [1]: 62%
Population Tubulin-Different-Phenotype (%) [1]: 50%
Total Cell Count [1]: 174
Population Apoptotic (%) [2]: 13%
Population Fragmented Nuclei (%) [2]: 13%
Population Healthy Nuclei (%) [2]: 35%
Population Hoechst High Intensity Objects (%) [2]: 5%
Population Membrane Permeable-Phenotype (%) [2]: 17%
Population Mitochondria Different-Phenotype (%) [2]: 15%
Population Mitotic Cells (%) [2]: 86%
Population Normal (%) [2]: 94%
Population Pyknosed Nuclei (%) [2]: 50%
Population Tubulin-Different-Phenotype (%) [2]: 26%
Total Cell Count [2]: 171
Population Apoptotic (%) [3]: 50%
Population Fragmented Nuclei (%) [3]: 20%
Population Healthy Nuclei (%) [3]: 19%
Population Hoechst High Intensity Objects (%) [3]: 16%
Population Membrane Permeable-Phenotype (%) [3]: 0%
Population Mitochondria Different-Phenotype (%) [3]: 86%
Population Mitotic Cells (%) [3]: 50%
Population Normal (%) [3]: 83%
Population Pyknosed Nuclei (%) [3]: 60%
Population Tubulin-Different-Phenotype (%) [3]: 63%
Total Cell Count [3]: 184
Population Apoptotic (%) [4]: 13%
Population Fragmented Nuclei (%) [4]: 0%
Population Healthy Nuclei (%) [4]: 40%
Population Hoechst High Intensity Objects (%) [4]: 8%
Population Membrane Permeable-Phenotype (%) [4]: 9%
Population Mitochondria Different-Phenotype (%) [4]: 34%
Population Mitotic Cells (%) [4]: 86%
Population Normal (%) [4]: 91%
Population Pyknosed Nuclei (%) [4]: 58%
Population Tubulin-Different-Phenotype (%) [4]: 42%
Total Cell Count [4]: 204
Population Apoptotic (%) [5]: 42%
Population Fragmented Nuclei (%) [5]: 15%
Population Healthy Nuclei (%) [5]: 28%
Population Hoechst High Intensity Objects (%) [5]: 19%
Population Membrane Permeable-Phenotype (%) [5]: 15%
Population Mitochondria Different-Phenotype (%) [5]: 62%
Population Mitotic Cells (%) [5]: 57%
Population Normal (%) [5]: 80%
Population Pyknosed Nuclei (%) [5]: 55%
Population Tubulin-Different-Phenotype (%) [5]: 57%
Total Cell Count [5]: 173
Population Apoptotic (%) [6]: 11%
Population Fragmented Nuclei (%) [6]: 9%
Population Healthy Nuclei (%) [6]: 58%
Population Hoechst High Intensity Objects (%) [6]: 3%
Population Membrane Permeable-Phenotype (%) [6]: 11%
Population Mitochondria Different-Phenotype (%) [6]: 16%
Population Mitotic Cells (%) [6]: 88%
Population Normal (%) [6]: 96%
Population Pyknosed Nuclei (%) [6]: 31%
Population Tubulin-Different-Phenotype (%) [6]: 32%
Total Cell Count [6]: 199
Population Apoptotic (%) [7]: 48%
Population Fragmented Nuclei (%) [7]: 19%
Population Healthy Nuclei (%) [7]: 22%
Population Hoechst High Intensity Objects (%) [7]: 13%
Population Membrane Permeable-Phenotype (%) [7]: 0%
Population Mitochondria Different-Phenotype (%) [7]: 78%
Population Mitotic Cells (%) [7]: 51%
Population Normal (%) [7]: 86%
Population Pyknosed Nuclei (%) [7]: 58%
Population Tubulin-Different-Phenotype (%) [7]: 59%
Total Cell Count [7]: 194
Population Apoptotic (%) [8]: 25%
Population Fragmented Nuclei (%) [8]: 4%
Population Healthy Nuclei (%) [8]: 56%
Population Hoechst High Intensity Objects (%) [8]: 2%
Population Membrane Permeable-Phenotype (%) [8]: 7%
Population Mitochondria Different-Phenotype (%) [8]: 30%
Population Mitotic Cells (%) [8]: 74%
Population Normal (%) [8]: 97%
Population Pyknosed Nuclei (%) [8]: 39%
Population Tubulin-Different-Phenotype (%) [8]: 57%
Total Cell Count [8]: 228
Population Apoptotic (%) [9]: 45%
Population Fragmented Nuclei (%) [9]: 21%
Population Healthy Nuclei (%) [9]: 17%
Population Hoechst High Intensity Objects (%) [9]: 23%
Population Membrane Permeable-Phenotype (%) [9]: 3%
Population Mitochondria Different-Phenotype (%) [9]: 40%
Population Mitotic Cells (%) [9]: 54%
Population Normal (%) [9]: 76%
Population Pyknosed Nuclei (%) [9]: 60%
Population Tubulin-Different-Phenotype (%) [9]: 33%
Total Cell Count [9]: 204
Population Apoptotic (%) [10]: 9%
Population Fragmented Nuclei (%) [10]: 7%
Population Healthy Nuclei (%) [10]: 81%
Population Hoechst High Intensity Objects (%) [10]: 6%
Population Membrane Permeable-Phenotype (%) [10]: 10%
Population Mitochondria Different-Phenotype (%) [10]: 4%
Population Mitotic Cells (%) [10]: 90%
Population Normal (%) [10]: 93%
Population Pyknosed Nuclei (%) [10]: 10%
Population Tubulin-Different-Phenotype (%) [10]: 22%
Total Cell Count [10]: 321
Population Apoptotic (%) [11]: 52%
Population Fragmented Nuclei (%) [11]: 24%
Population Healthy Nuclei (%) [11]: 18%
Population Hoechst High Intensity Objects (%) [11]: 18%
Population Membrane Permeable-Phenotype (%) [11]: 16%
Population Mitochondria Different-Phenotype (%) [11]: 29%
Population Mitotic Cells (%) [11]: 47%
Population Normal (%) [11]: 81%
Population Pyknosed Nuclei (%) [11]: 56%
Population Tubulin-Different-Phenotype (%) [11]: 45%
Total Cell Count [11]: 204
Population Apoptotic (%) [12]: 17%
Population Fragmented Nuclei (%) [12]: 5%
Population Healthy Nuclei (%) [12]: 79%
Population Hoechst High Intensity Objects (%) [12]: 3%
Population Membrane Permeable-Phenotype (%) [12]: 8%
Population Mitochondria Different-Phenotype (%) [12]: 6%
Population Mitotic Cells (%) [12]: 82%
Population Normal (%) [12]: 96%
Population Pyknosed Nuclei (%) [12]: 15%
Population Tubulin-Different-Phenotype (%) [12]: 27%
Total Cell Count [12]: 457
